Reference: article PMC4165341 (ACS nano, 2011)

Legend:
[1] = molecular target: T1, mOR256-17, His-tagged, nanotube device (Mus musculus, UniProt P23275); test: carbon nanotube transistor current change; type: binding; conditions: odorant vapor in N2, 50% RH, concentration not given
T1 sequence (P23275 1-312): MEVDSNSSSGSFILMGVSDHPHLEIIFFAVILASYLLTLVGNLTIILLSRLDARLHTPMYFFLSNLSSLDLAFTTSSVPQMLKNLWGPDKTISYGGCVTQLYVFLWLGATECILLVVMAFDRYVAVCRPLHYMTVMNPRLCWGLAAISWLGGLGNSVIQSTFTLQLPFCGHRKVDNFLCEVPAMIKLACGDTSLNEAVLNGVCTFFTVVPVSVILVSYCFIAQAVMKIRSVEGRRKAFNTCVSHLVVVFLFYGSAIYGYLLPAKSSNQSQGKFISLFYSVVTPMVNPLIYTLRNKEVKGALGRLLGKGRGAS

[2] = molecular target: T2, mOR174-9 (mOR-EG), His-tagged, nanotube device (Mus musculus, UniProt Q920P2); test: carbon nanotube transistor current change; type: binding; conditions: digitonin micelle device; eugenol vapor in N2, 50% RH (2 ppm in Figure 2)
T2 sequence (Q920P2 1-313): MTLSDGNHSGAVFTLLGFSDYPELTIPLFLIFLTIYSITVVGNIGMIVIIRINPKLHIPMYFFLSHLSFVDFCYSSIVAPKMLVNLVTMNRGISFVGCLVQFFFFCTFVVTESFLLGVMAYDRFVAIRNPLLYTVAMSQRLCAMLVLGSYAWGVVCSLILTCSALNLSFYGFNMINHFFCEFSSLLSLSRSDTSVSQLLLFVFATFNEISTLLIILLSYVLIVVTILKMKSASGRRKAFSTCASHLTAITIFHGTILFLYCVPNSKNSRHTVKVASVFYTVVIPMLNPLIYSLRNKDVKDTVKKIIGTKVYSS
Outline: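 Receptor solubilised from crude plasma membranes in 6.76 mM digitonin, captured on Ni-magnetic beads (1 h, 4 °C), eluted in 4.88 mM digitonin/acetate pH 4.0, readjusted to pH 8.0, used immediately. Back-gated nanotube transistors (on/off >1000) treated with 11.3 mM NTA-NH2 (2 h), then 11.3 mM NiCl2; receptor deposited 30 min, room temperature. Current recorded under computer-controlled humidity, temperature and vapor flow.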

mOR 256-17 / nanodisc nanotube [1]: +33.6±8.3%
mOR 174-9 / micelle nanotube [2]: +20.9±4.6%
Structure (SMILES): C=CCc1ccc(O)c(OC)c1 [eugenol]
